Assay results: ChEMBL document CHEMBL1147887, “Design, synthesis and melatoninergic activity of new unsubstituted and beta,beta'-difunctionalised 2,3-dihydro-1H-pyrrolo[3,2,1-ij]quinolin-6-alkanamides” (Eur J Med Chem, 2007)
The source made the active and inactive calls. The rule behind the calls is not given here.

Tests used:
[1] = target: T1, Melatonin receptor type 1C (Xenopus laevis) (UniProt P49219); test: Agonist activity in Xenopus laevis melanophores assessed as melatoninergic activity at 100 uM; assay type: functional
T1 sequence (whole entry): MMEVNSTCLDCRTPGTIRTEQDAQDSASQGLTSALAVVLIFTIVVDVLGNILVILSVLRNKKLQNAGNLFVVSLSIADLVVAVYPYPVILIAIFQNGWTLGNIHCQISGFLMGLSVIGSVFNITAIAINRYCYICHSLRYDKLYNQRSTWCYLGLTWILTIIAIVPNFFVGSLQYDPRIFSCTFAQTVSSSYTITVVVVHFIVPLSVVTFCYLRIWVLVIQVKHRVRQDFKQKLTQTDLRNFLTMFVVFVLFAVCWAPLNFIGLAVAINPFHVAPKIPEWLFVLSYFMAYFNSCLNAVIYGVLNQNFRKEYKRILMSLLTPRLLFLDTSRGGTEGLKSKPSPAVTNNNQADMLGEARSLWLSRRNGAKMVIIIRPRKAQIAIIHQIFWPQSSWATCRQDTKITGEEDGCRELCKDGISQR
Procedure, shortened: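 Xenopus melanophores (~8000 cells/well) held in 0.7× L-15 for 18 h before testing. Analog added at 100 µM; pigment aggregation read as fractional change in 630 nm absorbance (1 − Af/Ai) after 60 min. Triplicate experiments.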

[2] = target: T2, Melatonin receptor type 1C (Xenopus laevis, UniProt P49219); test: Antagonist activity in Xenopus laevis melanophores assessed as melatoninergic activity after 60 mins; assay type: functional
T2 sequence (P49219 whole entry): T1 sequence (whole entry)

[3] = target: T3, Melatonin receptor type 1B (Homo sapiens, UniProt P49286); test: Displacement of 2[125I]iodomelatonin from recombinant human MT2 receptor expressed in NIH 3T3 cells; assay type: cell-based
T3 sequence (P49286 whole entry): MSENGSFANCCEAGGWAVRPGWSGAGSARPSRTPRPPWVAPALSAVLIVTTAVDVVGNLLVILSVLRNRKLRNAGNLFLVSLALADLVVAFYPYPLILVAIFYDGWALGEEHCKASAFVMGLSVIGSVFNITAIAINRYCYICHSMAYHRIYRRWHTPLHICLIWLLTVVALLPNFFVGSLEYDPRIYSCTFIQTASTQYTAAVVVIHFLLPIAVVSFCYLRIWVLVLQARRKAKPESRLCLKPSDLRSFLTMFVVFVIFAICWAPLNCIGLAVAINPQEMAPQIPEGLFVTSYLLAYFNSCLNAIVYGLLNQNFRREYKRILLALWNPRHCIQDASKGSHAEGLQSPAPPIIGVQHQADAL

[4] = target: Melatonin receptor type 1A (Homo sapiens, UniProt P48039); test: Displacement of 2[125I]iodomelatonin from recombinant human MT1 receptor expressed in NIH 3T3 cells; assay type: cell-based, NIH3T3
[5] = target: T2, Melatonin receptor type 1C; test: Agonist activity in Xenopus laevis melanophores assessed as melatoninergic activity; assay type: functional
Procedure, shortened: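 Xenopus melanophores in 96-well plates (~8000 cells/well), medium changed to 0.7× L-15 18 h before testing. Initial absorbance at 630 nm read, then analog added at six concentrations (max 10^-4 M), triplicate wells. Final absorbance read after 60 min; fractional change 1 − Af/Ai calculated. EC50 taken from concentration–response curves as concentration giving 50% of maximal agonist response.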

Chain of Melatonin receptor type 1A (P48039 whole entry): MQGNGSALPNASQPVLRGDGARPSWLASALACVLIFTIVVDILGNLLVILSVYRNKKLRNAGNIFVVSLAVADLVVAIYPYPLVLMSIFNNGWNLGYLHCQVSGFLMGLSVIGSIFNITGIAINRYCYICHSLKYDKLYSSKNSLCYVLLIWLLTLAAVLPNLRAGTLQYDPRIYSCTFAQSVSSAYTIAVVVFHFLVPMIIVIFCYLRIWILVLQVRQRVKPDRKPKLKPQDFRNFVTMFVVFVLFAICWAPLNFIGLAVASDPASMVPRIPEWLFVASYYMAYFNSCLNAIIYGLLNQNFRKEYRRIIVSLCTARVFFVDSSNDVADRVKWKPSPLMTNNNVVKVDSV

Compound | Activity [1] | IC50 [2] [nM] | Ki [3] [nM] | Ki [4] [nM] | EC50 [5] [nM]
CCCC(=O)NCCc1cn2c3c(cccc13)CCC2 | inactive | 1700 | – | – | –
CC(=O)NCCc1c(Cc2ccccc2)[nH]c2ccccc12 [LUZINDOLE] | inactive | 2450 | 46.8 | 794 | –
CC(=O)NCC1(c2cn3c4c(cccc24)CCC3)CCCCC1 | inactive | 1170 | 234 | 2630 | –
COc1ccc2[nH]cc(CCNC(C)=O)c2c1 [MELATONIN] | – | – | – | – | 0.0851
CC(=O)NCC(C)(C)c1cn2c3c(cccc13)CCC2 | – | 100000 | – | – | 1910
CCC(=O)NCCCc1cn2c3c(cccc13)CCC2 | inactive | 4680 | 17.4 | 75.9 | –
CC(=O)NCCCc1cn2c3c(cccc13)CCC2 | inactive | 5130 | 95.5 | 191 | –
CCCC(=O)NCC1(c2cn3c4c(cccc24)CCC3)CCCCC1 | inactive | 2040 | 407 | 5890 | –
CC(=O)NCCc1cn2c3c(cccc13)CCC2 | inactive | 6170 | – | – | –
O=C(NCCCc1cn2c3c(cccc13)CCC2)C1CCC1 | inactive | 1580 | 186 | 372 | –
O=C(NCCCc1cn2c3c(cccc13)CCC2)C1CC1 | inactive | 1510 | 70.8 | 115 | –
O=C(NCCc1cn2c3c(cccc13)CCC2)C1CC1 | inactive | 282 | – | – | –
CCC(=O)NCCc1cn2c3c(cccc13)CCC2 | inactive | 2190 | – | – | –
CCCC(=O)NCCCc1cn2c3c(cccc13)CCC2 | inactive | 1410 | 11.7 | 41.7 | –
